TAAR1 antagonist: human TAAR1 antagonists, primary screen, Fluo-8 calcium fluorescence, CHO RD-HGA16 cells; hit rate 1.5% among 360,000; Trace amine-associated receptor 1 (Homo sapiens), Q96RJ0; AID 624466, 2012; antagonist; inhibition, % at 3 µM;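 active = inhibition above a per-plate cutoff, the mean inhibition of test compounds on that plate plus 3 SD, cut at about 49% in these data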;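 also: 0% = DMSO plus EC80 beta-PEA response and 100% = DMSO alone without agonist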
Target sequence (Q96RJ0 whole entry, looked up): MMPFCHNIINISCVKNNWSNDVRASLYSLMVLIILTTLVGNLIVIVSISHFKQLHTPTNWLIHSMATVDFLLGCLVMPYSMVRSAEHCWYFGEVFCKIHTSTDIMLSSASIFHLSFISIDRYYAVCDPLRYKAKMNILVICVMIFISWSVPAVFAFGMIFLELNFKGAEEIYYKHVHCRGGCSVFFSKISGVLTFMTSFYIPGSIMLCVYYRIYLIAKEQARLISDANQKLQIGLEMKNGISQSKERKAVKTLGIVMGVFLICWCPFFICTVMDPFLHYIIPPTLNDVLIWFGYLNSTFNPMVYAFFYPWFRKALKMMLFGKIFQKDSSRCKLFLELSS
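Test system – hTAAR1-expressing CHO RD-HGA16 cells, Gα16-coupled · Also added – β-PEA at EC80 concentration, post-compound challenge · Compound – 3 µM, single point · Incubation – dye loading 75 min at 37 °C, then 30 min room temperature · Measured by – Fluo-8 intracellular calcium dye fluorescence, real-time kinetic reads · Benchmarks – vehicle and agonist controls · Replicates – singlicate, one well per test compound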
V1aR counter: agonists of human V1a receptor, primary screen, counter-screen for OXTR agonist project, fluorescence, CHO-V1R cells | hit rate 0.25% among 320,000 | Fluo-8 calcium fluorescence, agonist mode; 0% DMSO, 100% 3 nM vasopressin | activation, % at 3 µM;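 active = activation above the mean activation of all tested compounds plus 3 SD, per screening run, cut at about 20% in these data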;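 also: signal is peak over basal fluorescence ratio across a 100 second FLIPR read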
OXTR ag: human OXTR agonists, primary screen, fluorescence, CHO-OTR cells, Fluo-8 calcium; Fluo-8 calcium fluorescence; normalized: DMSO 0%, oxytocin 100%; activation, % at 3 µM; hit rate 0.32% among 320,000; AID 2435, 2010;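 active = activation above the mean of all tested compounds plus 3 SD, cutoff set per screening run, cut at about 20% in these data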;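 also: peak over basal fluorescence ratio from a 100 s FLIPR kinetic read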
Target sequence (P30559 whole entry, looked up): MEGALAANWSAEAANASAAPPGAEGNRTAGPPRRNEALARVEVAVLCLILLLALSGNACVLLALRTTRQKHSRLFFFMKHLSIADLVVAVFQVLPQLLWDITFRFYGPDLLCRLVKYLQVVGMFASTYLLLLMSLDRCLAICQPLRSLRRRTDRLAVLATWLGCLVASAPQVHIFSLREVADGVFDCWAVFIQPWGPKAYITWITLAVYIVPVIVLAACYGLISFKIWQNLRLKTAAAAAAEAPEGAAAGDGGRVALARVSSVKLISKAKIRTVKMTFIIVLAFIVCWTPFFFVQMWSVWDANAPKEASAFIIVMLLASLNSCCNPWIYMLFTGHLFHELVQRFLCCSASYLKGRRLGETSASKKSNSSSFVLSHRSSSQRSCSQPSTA
OXTR potentiator: human OXTR potentiators, primary screen, fluorescence, CHO-OTR cells, Fluo-8 calcium | Oxytocin receptor (Homo sapiens), P30559 | Fluo-8 calcium fluorescence, potentiator mode; 0% = oxytocin EC15, 100% = EC100 | activation, % at 3 µM | hit rate 0.061% among 320,000 | AID 2445, 2010;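 active = activation above that plate's cutoff, the mean activation of tested compounds plus 3 SD, cut at about 6.6% in these data, passing the limit was not always enough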;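 also: 100% uses oxytocin at 75 nM as the full agonist control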
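Assay system: CHO cell line stably expressing human OTR | Also added: Oxytocin at about EC15, sub-maximal agonist stimulus | Times: Compound 6 min at room temperature before oxytocin, 100 s read | Measured by: Fluo-8 intracellular calcium fluorescence, ex 470-495, em 515-575 nm | Controls: EC15 oxytocin alone as 0%, 75 nM oxytocin as 100%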
TAAR1 ag: human TAAR1 agonists, primary screen, Fluo-8 calcium fluorescence, CHO RD-HGA16 cells | hit rate 0.99% among 360,000 | activation, % at 3 µM | vehicle wells 0%, saturating PEA agonist 100% | AID 624467, 2012;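 active = activation above the mean activation of all test compounds in the run plus 3 SD, cut at about 38% in these data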
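Test system: RD-HGA16 (CHO) cells co-expressing Gα16 and hTAAR1; dosing: one-point dosing at 3 µM (nominal); timing: 17-24 h seeding, 75 min 37 °C dye, 30 min RT; signal: kinetic Fluo-8 calcium fluorescence; read-out basis: % activation relative to PEA EC100 response; controls: DMSO and PEA EC100; replicates: n 1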
TAAR1 ag confirm: human TAAR1 agonists, retest of hits, confirmation, Fluo-8 calcium fluorescence, CHO RD-HGA16 cells; activation, % at 3 µM; hit rate 82% among 2,400; shares compounds with TAAR1 ag; scaled: DMSO 0%, maximal phenethylamine 100%; AID 651783, 2012;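 active = activation above a cutoff set at the run's mean compound activation plus 3 SD, cut at about 39% in these data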
Ga16 ag counter: nonselective calcium mobilization agonists, CHO-Ga16 cells, counter-screen for hTAAR1 agonist project, cell-based, fluorescence, CHO-Ga16 parental line; hit rate 50% among 2,400; Fluo-8 calcium fluorescence; normalized to maximal ATP response, DMSO zero; shares compounds with TAAR1 ag; activation, % at 3 µM; AID 651787, 2012;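 active = activation above the run cutoff, the mean activation over all tested wells plus 3 SD, cut at about 12% in these data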;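 also: 0% = DMSO wells and 100% = maximal ATP response on the peak over basal ratio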
TAAR1 desensitize: TAAR1 desensitization by agonist hits, confirmation, counter-screen for TAAR1 agonist project, cell-based, fluorescence, tachyphylaxis | inhibition, % at 3 µM | AID 651951, 2012 | hit rate 46% among 2,400 | CHO RD-HGA16 hTAAR1, Fluo-8 calcium, beta-PEA response inhibition | shares compounds with TAAR1 ag;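 active = inhibition above the run cutoff, the mean inhibition of all test compounds plus 3 SD, cut at about 49% in these data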;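 also: beta-PEA stimulus applied at its EC80; loss of beta-PEA calcium signal after compound pretreatment read as receptor desensitization; 0% = DMSO with beta-PEA at EC80 and 100% = DMSO alone without agonist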
Ga16 antag count: inhibition of ATP-evoked calcium response in CHO-Ga16 cells, counter-screen for TAAR1 agonist project, cell-based, fluorescence | shares compounds with TAAR1 ag | CHO-Ga16 ATP-induced calcium, Fluo-8 fluorescence | inhibition, % at 3 µM | hit rate 39% among 2,400;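 active = inhibition above the plate's mean compound inhibition plus 3 SD, computed per plate, cut at about 22% in these data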;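 also: 0% = EC80 ATP with DMSO and 100% = DMSO wells without ATP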
Active calls of the source: *; / = not tested or not shown. Hits are enriched below; roughly 2.3% of the tested compounds scored in any of these assays.

SMILES	TAAR1 antagonist	V1aR counter	OXTR ag	OXTR potentiator	TAAR1 ag	TAAR1 ag confirm	Ga16 ag counter	TAAR1 desensitize	Ga16 antag count
COC(=O)c1c(-n2c(C)cc(C=O)c2C)sc2c1CCCC2	72*	-1	-2	3	41*	-4	1	0	3
O=C(COC(=O)CN1C(=O)c2ccccc2C1=O)Nc1ccccc1	-26	1	1	5	48*	57*	0	8	4
Cc1c(-n2c(O)c(C3=c4ccccc4=NC3=O)sc2=O)c(=O)n(-c2ccccc2)n1C	6	1	0	-2	13	/	/	/	/
O=C(CSc1nnc(CN2CCCC2)n1-c1ccccc1)c1ccc2c(c1)OCO2	10	0	-1	-6	1	/	/	/	/
O=C(NCc1ccc2c(c1)OCO2)C(=O)Nc1cc2c3c(c1)CC(=O)N3CCC2	18	4	0	-2	0	/	/	/	/
CCCCCCSc1cccc(-c2nc3ccc(Cl)cn3c2NCCCC)c1	6	/	/	/	10	/	/	/	/
CCOc1ccc(C(=O)OCC(=O)N(Cc2ccccc2)Cc2ccccc2)cc1OC	9	1	0	-8	3	/	/	/	/
COc1cccc(NC(=O)Nc2cccs2)c1	19	3	1	-11	20	/	/	/	/
O=C(NNC(=S)NC(=O)c1ccccc1Cl)c1cccc([N+](=O)[O-])c1	34	23*	28*	-11	92*	57*	43*	22	22*
Cc1ccc(C)c(N2CN(CCC3=CCCCC3)CNC2=S)c1	23	-1	-3	-2	59*	53*	1	59*	14
O=C(COc1ccc(F)cc1Cl)N(Cc1nnc(-c2ccccc2Cl)o1)C1CC1	-22	3	0	-11	0	/	/	/	/
Clc1ccc2nc(N3CCNCC3)nc(-c3ccccc3)c2c1	-5	0	4	-4	57*	58*	29*	34	14
CC(C)Oc1cccc(-c2cc(C(=O)N3CCN(S(C)(=O)=O)CC3)c3ccccc3n2)c1	43	1	4	-9	19	/	/	/	/
O=C(C=Cc1ccccc1)Nc1ccccc1	-3	/	/	/	-1	/	/	/	/
COC(=O)c1cc(NC(=O)CN(c2cccc(OC)c2)S(=O)(=O)c2ccccc2)ccc1Cl	40	3	-1	-2	7	/	/	/	/
NCCc1nc(-c2ccccc2)cs1	4	0	2	3	56*	73*	0	61*	11
COc1ccc(NC(=O)COC(=O)c2cc(C)oc2C)c([N+](=O)[O-])c1	58*	-1	-2	-1	62*	-3	2	7	10
O=C(NCC(c1ccco1)N1CCc2ccccc2C1)c1ccccc1 (centres undefined)	-17	-1	-2	0	3	/	/	/	/
O=C(NCCc1ccccc1)c1ccc(-c2ccccc2Cl)o1	21	0	0	0	51*	16	19*	81*	15
Cc1cccnc1C(NC(=O)C1CCN(Cc2ccc(Oc3ccccc3)cc2)CC1)c1ccc(F)cc1 (centres undefined)	41	/	/	/	-2	/	/	/	/
Cc1ccc(S(=O)(=O)N2CCN(C(=O)CNC(=O)c3ccc(Cl)cc3)CC2)cc1	-3	3	0	2	-2	/	/	/	/
Cc1ccc(N2C(=O)[C@@H]3Cc4ccccc4CN3C2=O)cc1	-6	0	1	3	22	/	/	/	/
Cc1ccc(C(=O)NC2CC(=O)N(c3ccc4c(c3)OCCO4)C2)cc1[N+](=O)[O-] (centres undefined)	12	0	-1	-7	3	/	/	/	/
Cc1cccc(NC(=O)CSCC(=O)Nc2cc(Cl)ccc2N2CCOCC2)c1	-2	0	-2	-12	0	/	/	/	/
C[C@H]1[C@H](c2ccccc2)Oc2cccc(NCCc3ccccc3)c2S(=O)(=O)N1Cc1cccc(Cl)c1	1	/	/	/	40*	62*	9	17	12
SMILES	TAAR1 antagonist	V1aR counter	OXTR ag	OXTR potentiator	TAAR1 ag	TAAR1 ag confirm	Ga16 ag counter	TAAR1 desensitize	Ga16 antag count
Cc1cc([N+](=O)[O-])ccc1NC(=O)Nc1ccccc1F	13	3	1	0	7	/	/	/	/
CN1CCC(=C(c2ccccc2)c2ccc(Br)cc2)CC1	-26	7	18	-14	54*	63*	34*	17	19
CC1CCN(CCCOc2ccc(OCc3ccccc3)cc2)CC1	18	5	7	-10	59*	41*	24*	21	23*
C=CCc1cc(OC)ccc1OCCOCCN1CCc2ccccc2C1	-12	0	1	-7	48*	56*	6	13	4
O=C(Nc1ccc(Oc2ccc(NC(=O)Nc3ccccc3Cl)cc2)cc1)Nc1ccccc1Cl	-23	0	-1	-6	0	/	/	/	/
Nc1c(-c2n[nH]c(=S)n2-c2ccc(Cl)cc2Cl)cnn1-c1ccccc1	16	7	11	-16	97*	73*	44*	36	28*
Cc1cnc(CN(C)Cc2nc(Cc3cccc(C(F)(F)F)c3)no2)[nH]1	-18	1	0	-4	3	/	/	/	/
CCOC(=O)[C@H]1[C@H]2COc3ccc(Br)cc3[C@@H]2N2C(=O)c3cc(OC)c(OC)cc3NC(=O)[C@@]12C	27	7	5	-5	76*	101*	44*	28	7
CC(=O)Nc1ccc(S(=O)(=O)N2C(=O)c3cccc4cccc2c34)cc1	-32	1	1	-6	13	/	/	/	/
CCOC(=O)CNC(=O)CNC(=O)c1nn(-c2ccc(OC)c(OC)c2)c(=O)c2ccccc12	-5	0	0	0	5	/	/	/	/
O=C(Nc1ccccc1)Nc1nnc([C@H]2C[C@H](O)[C@@H](CO)O2)s1	1	/	/	/	44*	57*	1	43	11
